Screen size: about 220,000 compounds; about 1,000 (0.45%) were called active. This is one part of a sample in which actives are shown more often than they occur.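 Rule for the calls: active = plate z-score of nuclear minus cytoplasmic receptor signal below a set negative limit, without overly bright fluorescence or cell loss (cut at about -3.5 in these data, passing the limit was not always enough); inactive = the rest, inconclusive results apart.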
Assay: inhibitors of GR-EGFP nuclear translocation, primary screen, dynein cargo transport inhibitor project, imaging, high-content, 3617.4 mouse cells (AID 1381)
Conditions: stimulated with dexamethasone, 1 µM
Method in brief: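 Medium: Induction medium lacking tetracycline, stripped serum | Probe or stimulus: 1.0 µM final dexamethasone stimulus | Schedule: 48 h induction, then 1 h compound, then 30 min agonist, 37 °C | Signal: Automated 10x imaging of fixed Hoechst-stained cells | Evaluation: Per-cell GR-EGFP intensity, nucleus versus surrounding cytoplasmic ring, well-averaged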

[1] = measured here: cell count per field, at 20 µM
[2] = measured here: cytoplasmic GR-EGFP intensity, at 20 µM, stronger effect = higher value
[3] = measured here: nuclear GR-EGFP intensity, at 20 µM, stronger effect = lower value
[4] = measured here: cell count per field, at 50 µM
[5] = measured here: cytoplasmic GR-EGFP intensity, at 50 µM, stronger effect = higher value
[6] = measured here: nuclear GR-EGFP intensity, at 50 µM, stronger effect = lower value

Compound	z-score (at 20 µM, stronger effect = lower value)	z-score [1]	z-score [2]	z-score [3]	z-score (at 50 µM, stronger effect = lower value)	z-score [4]	z-score [5]	z-score [6]
CC1CCN(C(=O)c2ccc(S(=O)(=O)Cc3cc(F)ccc3F)c([N+](=O)[O-])c2)CC1	-3.71 (active)	-1.15	0.395	-2.24	–	–	–	–
CC(=O)c1ccc(-c2nnc(CCC(=O)N(C)Cc3cnc4ccccn34)o2)s1	-0.0124 (inactive)	-0.441	-0.212	0.00751	–	–	–	–
CCc1ccc(/C=N/NC(=O)c2ccc(OC3CCCC3)cc2)s1	–	–	–	–	-0.285 (inactive)	0.0349	-0.199	-0.114
Nc1ncnc(Nc2cccc(Cl)c2Cl)n1	-1.6 (inactive)	0.756	-0.225	-1.2	–	–	–	–
O=C(CCCOc1ccccc1)NCc1ccco1	0.563 (inactive)	-0.922	-0.00359	0.541	–	–	–	–
COc1ccccc1NC(=O)c1ccc(C)s1	–	–	–	–	0.335 (inactive)	-0.862	-0.265	0.226
CCN(CC)c1ccc2c(Nc3ccccc3)c(C=O)c(=O)oc2c1	1.78 (inactive)	-1.59	1.04	1.54	–	–	–	–
COCCn1c(C)cc(C(=O)COC(=O)/C=C/c2cccc(OC)c2)c1C	-0.49 (inactive)	0.119	-0.317	-0.136	–	–	–	–
O=C(NNS(=O)(=O)Cc1ccccc1)c1ccc([N+](=O)[O-])cc1	-0.775 (inactive)	0.134	-0.751	-0.634	–	–	–	–
O=C(Nc1ccccc1)c1nnsc1S(=O)(=O)c1ccc(Cl)cc1	-5.03 (active)	0.905	0.759	-1.85	–	–	–	–
CCOC(=O)C1=C(CC)OC(N)=C(C#N)C1c1ccc(F)cc1F (stereo not given)	-3.05 (inactive)	-0.462	0.472	-1.28	–	–	–	–
Cc1ccc(CN2CCN(Cc3ccc(OCCO)cc3)CC2CCO)o1 (stereo not given)	0.361 (inactive)	0.953	-0.289	-0.03	–	–	–	–
CC(=O)Nc1ccccc1OC(=O)N1CCOCC1	–	–	–	–	-0.424 (inactive)	0.445	-0.192	-0.0276
CC(=O)Nc1cccc([N+](=O)[O-])c1	0.101 (inactive)	0.386	-0.384	0.092	–	–	–	–
C[C@@H](NC(=O)OC(C)(C)C)c1nnc(S(=O)(=O)Cc2ccccc2)o1	-5.36 (active)	0.73	1.44	-2.38	–	–	–	–
CCCn1c(SCC(=O)Nc2ccc(C)c(S(=O)(=O)N3CCOCC3)c2)n[nH]c1=O	1.09 (inactive)	0.0169	-0.261	0.257	–	–	–	–
CC(NC(=S)Nc1ccccc1)C1COc2ccccc2O1 (stereo not given)	0.289 (inactive)	0.134	-0.0607	0.355	–	–	–	–
Cc1[nH]c(=O)c(C(=O)/C=C/c2ccccc2)c2c1CCCC2	-3.92 (active)	0.356	0.353	-1.71	–	–	–	–
CC1(C)CCSC(/C=C/c2ccccc2)=N1	-6.85 (active)	1.01	1.09	-2.95	–	–	–	–
Cc1nc(-c2ccccc2)sc1C(=O)/C=C/c1ccccc1	-2.15 (inactive)	0.685	-0.0664	-0.902	–	–	–	–
CCOc1ccc(Br)cc1S(=O)(=O)Nc1cccc(S(=O)(=O)N(CC)CC)c1	-0.331 (inactive)	0.488	-0.167	-0.464	–	–	–	–
O=c1oc(/C=C/c2ccccc2)nc2ccccc12	1.7 (inactive)	-1.1	-0.0815	0.729	–	–	–	–
CCCN(c1ccc(C)cc1)c1nc(=O)c2cccnc2s1	0.0477 (inactive)	0.0213	-0.295	0.0592	–	–	–	–
Cc1nc(-c2nnc(SCC(=O)Nc3cc(C(F)(F)F)cc(C(F)(F)F)c3)n2C)cs1	0.49 (inactive)	-0.365	-0.261	0.826	–	–	–	–

Compound	z-score (at 20 µM, stronger effect = lower value)	z-score [1]	z-score [2]	z-score [3]	z-score (at 50 µM, stronger effect = lower value)	z-score [4]	z-score [5]	z-score [6]
Cc1cc(C)nc(S/C=C/C(=O)c2ccccc2)n1	-5.15 (active)	1.04	1.08	-2.68	–	–	–	–
Nn1cnnc1N/N=C/c1cc([N+](=O)[O-])c(Cl)cc1Cl	0.859 (inactive)	-0.348	0.536	0.371	–	–	–	–
CC(Nc1ccccc1)c1cccnc1 (stereo not given)	-0.716 (inactive)	0.0401	-0.305	-0.598	–	–	–	–
CCOC(=O)C1(S(=O)(=O)c2ccccc2)CCN(Cc2ccccc2)CC1	-0.25 (inactive)	0.352	-0.189	0.556	–	–	–	–
Cc1cc(NC(=O)Nc2ccc(Cl)cc2)n(-c2ccccc2)n1	-0.438 (inactive)	-0.392	-0.229	0.639	–	–	–	–
O=[N+]([O-])c1cc(S(=O)(=O)CCCN2CCOCC2)ccc1F	-4.25 (active)	0.317	1.15	-2.3	–	–	–	–
CC(=O)N/C(=C\c1ccc(F)cc1)C(=O)NC(Cc1ccccc1)C(=O)O (stereo not given)	-0.458 (inactive)	0.748	-0.217	0.179	–	–	–	–
Cc1cc(SCC(=O)c2ccccc2)nc(SCC(=O)c2ccccc2)n1	3.42 (inactive)	-0.936	-0.199	-0.0972	–	–	–	–
O=Cc1ccc(Oc2cccc(C(F)(F)F)c2)nc1	1.74 (inactive)	-2.12	0.359	1.33	–	–	–	–
O=C(CCl)Nc1cccc(CP(=O)(c2ccccc2)c2ccccc2)c1	-3.86 (active)	0.102	0.338	-1.58	–	–	–	–
O=C(NCC1CCCO1)c1cc(-c2ccccc2)nc2ccccc12 (stereo not given)	0.068 (inactive)	0.631	-0.236	0.0806	–	–	–	–
COc1ccc(-c2noc(-c3cccc(OC)c3OC)n2)cc1OC	1.03 (inactive)	-0.605	-0.0658	0.927	–	–	–	–
COc1ccc(-c2csc(-c3cccs3)n2)cc1OC	0.847 (inactive)	0.288	-0.331	0.694	–	–	–	–
Cc1cc(C)c2c3c(sc2n1)C(c1ccccc1)C(C#N)=C(N)O3 (stereo not given)	–	–	–	–	-4.27 (active)	2.33	1.49	-2.28
COc1ccc(CCNC(=O)C(Sc2ccccn2)c2ccccc2)cc1OC (stereo not given)	1.23 (inactive)	-0.867	-0.00233	0.852	–	–	–	–
Cc1ccc(NC(=O)CN(C)Cc2ccc(F)cc2)c([N+](=O)[O-])c1	-0.244 (inactive)	-0.235	-0.22	-0.284	–	–	–	–
Cc1ccnc(N2CCN(C(=O)CSc3nc4ccccc4nc3N3CCCCC3)CC2)c1	-1.05 (inactive)	0.232	-0.187	-0.257	–	–	–	–
COc1cc2c(cc1OC)C(C(C)C)=NC(C)(C)C2	–	–	–	–	1.53 (inactive)	-0.94	-0.084	1.55
COCCN(CCOC)C(=S)Nc1ccccc1Cl	-0.23 (inactive)	0.546	0.025	-0.44	–	–	–	–
Nc1ccccc1SCc1cc([N+](=O)[O-])cc2c1OCOC2	-0.839 (inactive)	0.822	3.91	0.0233	–	–	–	–
CCCSC(=S)NC1CCS(=O)(=O)C1 (stereo not given)	-1.85 (inactive)	0.977	-0.0684	-0.34	–	–	–	–
CC(=O)NC1(c2ccc(F)cc2)CCN(C(=O)c2c(F)cccc2F)CC1	-0.575 (inactive)	1.07	-0.235	-0.241	–	–	–	–
CSCCC(NC(=O)COc1ccccc1)C(=O)Nc1ccc(C)cc1 (stereo not given)	0.137 (inactive)	0.845	0.202	0.24	–	–	–	–
C/C(N)=C(/C#N)C(=O)COC(=O)c1cc(-c2cccc(Br)c2)nc2ccccc12	0.554 (inactive)	-0.985	-0.242	0.468	–	–	–	–

Compound	z-score (at 20 µM, stronger effect = lower value)	z-score [1]	z-score [2]	z-score [3]	z-score (at 50 µM, stronger effect = lower value)	z-score [4]	z-score [5]	z-score [6]
O=C(NCCc1ccccc1)Oc1ccc(Cl)cc1	-0.396 (inactive)	0.0482	-0.223	-0.459	–	–	–	–
COc1ccc(-c2cc(C(F)(F)F)nc(SCC(=O)Nc3ccc4c(c3)OCO4)n2)cc1OC	-0.345 (inactive)	0.664	-0.302	-0.551	–	–	–	–
Cc1cc(=O)oc2c1c(C)nn2-c1ccc(Cl)cc1	-0.357 (inactive)	1.43	-0.242	-0.696	–	–	–	–
Cc1c(C(=O)Nc2ccccc2)sc2nc3n(c(=O)c12)CCCCC3	0.507 (inactive)	0.149	-0.32	0.154	–	–	–	–
C/C(CC(=O)Nc1cccc(C(F)(F)F)c1)=N\NC(=O)C(=O)NCC(C)C	-0.981 (inactive)	0.594	-0.237	-0.369	–	–	–	–
Cc1cccc(Oc2c([N+](=O)[O-])c(=O)n(C)c3ccccc23)c1	-4.31 (active)	0.72	0.943	-2.29	–	–	–	–
O=C(NCc1ccccc1)c1ccc(CNc2c(N3CCCC3)c(=O)c2=O)cc1	1.94 (inactive)	-1.79	-0.175	1.39	–	–	–	–
COc1ccc(-c2csc3nc(-c4ccccc4F)oc(=O)c23)cc1OC	-3.75 (active)	-0.574	0.603	-1.45	–	–	–	–
O=C(Nc1cccc([N+](=O)[O-])c1)Nc1ccc(Cl)cn1	0.686 (inactive)	-0.334	-0.0491	0.778	–	–	–	–
O=C(CC(NC(=O)c1ccccc1)c1ccccc1)Nc1ccc(F)c(F)c1 (stereo not given)	-0.729 (inactive)	0.477	-0.215	-0.567	–	–	–	–
Cc1ccccc1NC(=S)Nc1cccc([N+](=O)[O-])c1	-0.523 (inactive)	-0.0166	-0.193	-0.37	–	–	–	–
C[C@H](NC(=O)OC(C)(C)C)c1nnc(SCC(N)=O)o1	0.077 (inactive)	-0.312	-0.175	0.307	–	–	–	–
Brc1ccc2c(c1)[C@H]1OCC[C@H]1[C@@H](c1cccs1)N2	1.51 (inactive)	-1.61	-0.149	1.53	–	–	–	–
Cc1cc(-c2n[nH]c(=S)n2/N=C/c2ccco2)n[nH]1	0.146 (inactive)	-0.499	-0.239	-0.0329	–	–	–	–
CC(=O)Nc1ccc(S(=O)(=O)NCC(=O)OCc2cc(=O)oc3ccc4ccccc4c23)cc1	0.304 (inactive)	-0.781	-0.141	-0.169	–	–	–	–
COc1ccc(CS(=O)/C(Cl)=C(/Cl)C(=O)Nc2ccc(OC)nc2)cc1 (stereo not given)	-5.17 (active)	0.13	3.61	-2.19	–	–	–	–
CC1(C)COC(c2cccn2Cc2ccccc2Cl)=N1	-0.905 (inactive)	0.489	-0.115	0.38	–	–	–	–
CC(=O)Cn1ncc(N2CCOCC2)c(Br)c1=O	1.61 (inactive)	-0.679	-0.251	0.837	–	–	–	–
Cc1ccc(S(=O)(=O)N(C)c2ccc(OCC(=O)NC3=NCCS3)cc2)cc1	0.77 (inactive)	-1.53	0.171	1.46	–	–	–	–
COc1cccc(C(=O)Oc2cc(C)[nH]c(=O)c2[N+](=O)[O-])c1	1.66 (inactive)	-1.05	-0.136	0.869	–	–	–	–
CCn1c(SCC(=O)Nc2nc(C)cs2)nnc1C(C)NC(=O)c1ccccc1 (stereo not given)	0.931 (inactive)	-0.274	-0.247	-0.608	–	–	–	–
O=C(Nc1ccccc1)OCc1cc(-c2ccc(Cl)cc2)on1	1.93 (inactive)	-1.86	-0.165	1.78	–	–	–	–

Reference: PubChem BioAssay AID1381 (University of Pittsburgh Molecular Library Screening Center, 2008)
